pIC50: −log10 of the molar value. Read-outs that look alike come from different tables or passages of the source.
Tests used:
endogenous SOCE = test: Endogenous SOCE; assay type: cell-based; conditions: read-out: IC50 of endogenous SOCE
Outline: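 Store-operated entry by Fura2 imaging. Cells were loaded with Fura2-AM (2 µM, 30 min, RT) and de-esterified 30 min. They were then exposed 10 min to thapsigargin (2 µM) plus varying test compound concentrations in nominally Ca²⁺-free Hepes buffer (pH 7.2). After a stable baseline, 1 mM Ca²⁺ was added and entry was followed as the 340/380 nm ratio.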

TRPC7 = target: T1, TRPC7 (Homo sapiens, UniProt Q9HCX4); test: Carbachol-induced Sr2+ entry in TRPC7-overexpressing HEK293 cells; assay type: cell-based; conditions: read-out: IC50 of Cch-induced Sr2+ entry; Cch 100 nM, Sr2+ 3 mM
T1 sequence (Q9HCX4 1-862): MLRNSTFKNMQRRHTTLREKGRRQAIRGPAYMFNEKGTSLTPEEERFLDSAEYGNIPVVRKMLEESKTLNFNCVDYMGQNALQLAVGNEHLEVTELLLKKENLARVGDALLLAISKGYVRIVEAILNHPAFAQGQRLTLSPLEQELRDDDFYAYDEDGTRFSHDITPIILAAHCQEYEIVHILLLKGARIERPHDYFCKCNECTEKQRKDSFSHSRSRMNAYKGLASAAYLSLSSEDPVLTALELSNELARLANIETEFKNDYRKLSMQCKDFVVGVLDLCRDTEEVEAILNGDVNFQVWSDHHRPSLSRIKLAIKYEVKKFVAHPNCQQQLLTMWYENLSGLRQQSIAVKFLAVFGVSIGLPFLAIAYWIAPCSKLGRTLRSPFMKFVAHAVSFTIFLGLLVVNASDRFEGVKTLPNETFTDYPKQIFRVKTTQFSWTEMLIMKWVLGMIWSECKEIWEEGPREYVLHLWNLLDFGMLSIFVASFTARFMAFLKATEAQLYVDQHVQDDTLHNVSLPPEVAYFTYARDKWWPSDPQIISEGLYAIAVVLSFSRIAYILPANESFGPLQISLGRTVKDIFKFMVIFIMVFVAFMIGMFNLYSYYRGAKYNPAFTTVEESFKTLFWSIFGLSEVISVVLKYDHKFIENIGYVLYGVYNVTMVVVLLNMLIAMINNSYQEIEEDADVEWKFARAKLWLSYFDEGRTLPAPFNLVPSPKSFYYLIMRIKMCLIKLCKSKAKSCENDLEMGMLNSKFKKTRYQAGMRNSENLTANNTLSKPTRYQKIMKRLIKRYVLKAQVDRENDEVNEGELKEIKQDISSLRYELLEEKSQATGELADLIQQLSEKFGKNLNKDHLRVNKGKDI
Outline: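 HEK293 cells were electroporated with GFP-tagged TRPC4, TRPC5 or TRPC7, plated after 24 h and cultured 48 h under selection; only high-GFP cells were analysed. Coverslip cells were loaded with Fura2 (2 µM) and treated with carbachol (100 nM) plus test compound (0 to 100 µM). Entry was measured after adding Sr²⁺ (3 mM), read as the 340/380 ratio; n = 3 to 5.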

[1] = tested on: Cch-induced ER Ca2+ release; test: Carbachol-induced ER Ca2+ release in TRPC-overexpressing HEK293 cells; assay type: cell-based; conditions: ELP-004 1 nM to 100 μM
murine BMSMCs [2] = test: Basal intracellular Ca2+ during osteoclastogenesis of murine BMSMCs; assay type: cell-based, mouse; conditions: ELP-004 100 nM
Outline: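 C57Bl/6 bone marrow/spleen myeloid cells were grown in αMEM, 10% FBS, and mCSF (50 ng/ml). RANKL (1 or 100 ng/ml) was added at 24 h. After 2–3 days, TNFα (2 ng/ml), LTB4 (50 nM) and test compound (100 nM) were added as indicated, with media refreshed every 3–5 days. On days 1, 7, 14 and 21, cells were Fura2-loaded (2 µM, 30 min, RT; 30 min de-esterification) in pH 7.2 buffer. Basal Ca²⁺ was read as the 340/380 ratio.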

murine BMSMCs [3] = assay type: cell-based, mouse; conditions: ELP-004 100 nM
murine BMSMCs [4] = test: qPCR of osteoclast markers in murine BMSMC-derived osteoclasts; assay type: cell-based, mouse
Outline: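 Murine osteoclasts were cultured in mCSF (50 ng/ml) with RANKL (1 or 100 ng/ml) and, where indicated, LTB4 (50 nM) or TNFα (2 ng/ml) and test compound (100 nM), for up to 14 days. Cells were pelleted and RNA was extracted. Then 250 ng RNA was DNase-treated (ezDNase) and reverse-transcribed with Superscript IV for qPCR.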

[5] = tested on: TRPC4^−/− and TRPC(1–7)^−/− BMSMCs; test: Osteoclastogenesis from TRPC4−/− and TRPC; assay type: cell-based, mouse
Outline: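 Myeloid cells from bone marrow and spleen of TRPC4−/− and TRPC(1–7)−/− mice were cultured in αMEM, 10% FBS and mCSF (50 ng/ml). RANKL (1 or 100 ng/ml) was added at 24 h, and TNFα (2 ng/ml) and test compound (100 nM) 2–3 days later as indicated. Cultures ran 14–21 days with feeding every 3–5 days before TRAP, Ca²⁺ and pit read-outs.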

Human PBMCs = test: Basal Ca2+ and Ca2+ oscillations in human PBMC-derived osteoclasts; assay type: cell-based; conditions: ELP-004 100 nM; for effect on basal Ca2+ levels: 14 days
Outline: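 Human PBMCs cultured in αMEM with 10% FBS and human mCSF (50 ng/ml). At 24 h, RANKL (1 or 100 ng/ml) was added; 2–3 days later, human TNFα (2 ng/ml) and test compound (100 nM) were added where indicated. On day 14, coverslip cells were Fura2-loaded (2 µM, 30 min, RT) in buffer with 1 mM Ca²⁺ (pH 7.2) and de-esterified 30 min. Basal 340/380 ratio was recorded 3–5 min in 30–50 cells and plotted against variance.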

pIC50 (endogenous SOCE): 4.00
pIC50 (TRPC7): 7.64
SMILES: CCC(=O)N(C)c1ccc(Cl)c(Cl)c1 [ELP-004]
effect on Cch-induced ER Ca2+ release [1]: no effect
effect on Ca2+ elevation (murine BMSMCs [2]; LTB4 (50 nM)/RANKL (1 ng/ml)): significantly attenuated
effect on basal Ca2+ levels (murine BMSMCs [2]; RANKL-induced (100 ng/ml), days 1-21): no significant effect
effect on Ca2+ elevation (murine BMSMCs [2]; TNFα (2 ng/ml)/RANKL (1 ng/ml)): significantly attenuated
effect on TRAP intensity (murine BMSMCs [3]; LTB4/RANKL): completely prevented the increase
effect on number of TRAP-positive cells (murine BMSMCs [3]; LTB4/RANKL): no effect
effect on multinucleation (murine BMSMCs [3]; LTB4/RANKL, days 7 and 14): significant ELP-004–induced decreases
effect on TRAP intensity (murine BMSMCs [3]; RANKL (100 ng/ml)): no impact
effect on number of TRAP-positive cells (murine BMSMCs [3]; RANKL (100 ng/ml)): no impact
effect on number of TRAP-positive cells (murine BMSMCs [3]; TNFα (2 ng/ml)/RANKL (1 ng/ml)): no significant effect
effect on TRAP intensity increases (murine BMSMCs [3]; TNFα/RANKL): severely attenuated
effect on number of multinuclear cells (murine BMSMCs [3]; TNFα/RANKL, P < 0.0005): significantly attenuated
effect on TRAP-positive cells (murine BMSMCs [3]; mCSF (50 ng/ml) only): no effect
effect on TRAP-positive cells (murine BMSMCs [3]; mCSF + RANKL (1 ng/ml)): no effect
changes in LTB4-induced expression of other osteoclast markers (murine BMSMCs [4]; LTB4/RANKL, ELP-004 100 nM): no significant changes
effect on LTB4-induced increase in DC-STAMP expression (murine BMSMCs [4]; LTB4/RANKL, ELP-004 100 nM): no effect
effect on LTB4-induced increase in OC-STAMP expression (murine BMSMCs [4]; LTB4/RANKL, ELP-004 100 nM): no effect
changes in OC-STAMP mRNA expression (murine BMSMCs [4]; RANKL (100 ng/ml), ELP-004 100 nM): no significant changes
effect on DC-STAMP mRNA expression (murine BMSMCs [4]; RANKL (100 ng/ml), day 14, ELP-004 100 nM): Significant inhibition
effect on MMP9 expression (murine BMSMCs [4]; RANKL, day 14, ELP-004 100 nM): inhibited
effect on DC-STAMP expression (murine BMSMCs [4]; TNFα/RANKL, ELP-004 100 nM): abrogated
effect on MMP9 expression (murine BMSMCs [4]; TNFα/RANKL, ELP-004 100 nM): suppressed
effect on OC-STAMP expression (murine BMSMCs [4]; TNFα/RANKL, ELP-004 100 nM): abrogated
effect on other osteoclast markers (murine BMSMCs [4]; TNFα/RANKL, ELP-004 100 nM): no other osteoclast markers
effect on intracellular Ca2+ ([5]; RANKL or RANKL/TNFα osteoclasts from knockout BMSMCs): no effect
effect on TRAP expression ([5]; knockout BMSMCs): no effect
effect on cell size ([5]; knockout BMSMCs): no effect
effect on multinucleation ([5]; knockout BMSMCs): no effect
effect on pit formation ([5]; knockout BMSMCs): no effect
effect on basal Ca2+ levels (Human PBMCs; RANKL (100 ng/ml)): significantly lowered
effect on Ca2+ oscillations (Human PBMCs; RANKL alone): no effect
effect on basal Ca2+ levels (Human PBMCs; TNFα (2 ng/ml)/RANKL (1 ng/ml)): significantly lowered
effect on Ca2+ oscillation generation (Human PBMCs; TNFα/RANKL): significantly lowered

Source: paper PMC11734723 (Science Advances, 2025)
